Read-outs that look alike come from different tables or passages of the source. Marks after values point to notes of the source that are not given here. Residues, ends and D or L forms follow the SMILES beside them.
Assays:
[1] = for Cmax: 20-min i.v. infusion, n=12, estimate (SE); for AUCτ / λz: i.v. infusion, n=12, pooled
[2] = Single-dose i.v. pharmacokinetics in mice; assay type: in vivo, CD-1 mice; conditions: 5 mg/kg single i.v. bolus, n=4/time point
Summary of the method: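 Male and female CD-1 mice received a single 5 mg/kg i.v. bolus into the lateral tail vein, with 2/sex per time point. EDTA blood was taken by terminal cardiac puncture at 0.25, 1, 2, 4, 8 and 24 h; plasma was stored at −80°C. Sparse-sampling NCA used nominal times, linear-up/log-down AUC, and excluded values below LLOQ.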

[3] = Serum biochemistry of rats at the end of treatment; assay type: in vivo, Sprague-Dawley rats; conditions: median (IQR)

CC[C@H](C)[C@@H]1NC(=O)[C@@H]2CSSC[C@H](NC(=O)[C@H](CCCNC(=N)N)NC(=O)[C@@H]3CSSC[C@H](NC1=O)C(=O)N[C@@H]([C@@H](C)O)C(=O)N[C@@H](CCCNC(=N)N)C(=O)NCC(=O)N[C@@H](Cc1ccccc1)C(=O)N3)C(=O)N[C@@H](CC(C)C)C(=O)N[C@H]1CSSC[C@H](NC(=O)[C@H](C(C)C)NC(=O)CNC(=O)[C@H](CCCNC(=N)N)NC(=O)[C@H](CCCNC(=N)N)NC1=O)C(=O)N[C@@H](CCCNC(=N)N)C(=O)N2 [RTD-1, Rhesus theta (θ) defensin-1] (HELM PEPTIDE1{G.F.C.R.C.L.C.R.R.G.V.C.R.C.I.C.T.R}$PEPTIDE1,PEPTIDE1,3:R3-16:R3|PEPTIDE1,PEPTIDE1,5:R3-14:R3|PEPTIDE1,PEPTIDE1,7:R3-12:R3|PEPTIDE1,PEPTIDE1,1:R1-18:R2$$$V2.0)
Cmax ([1]; 5 mg/kg Day 1): 7,468 (1,202)^b ng/mL | AUCτ ([1]; 5 mg/kg Day 1): 14,956 ng · h/mL | λz ([1]; 5 mg/kg Day 1): 0.056 h⁻¹ | AUCτ ([1]; 5 mg/kg Day 7): 12,468 ng · h/mL | λz ([1]; 5 mg/kg Day 7): 0.104 h⁻¹ | AUCτ on day 7 lower than AUC0-∞ on day 1 ([1]; 5 mg/kg/day): 22% | Cmax ([1]; 10 mg/kg Day 1): 27,533 (1,419)* ng/mL | AUCτ ([1]; 10 mg/kg Day 1): 41,669 ng · h/mL | λz ([1]; 10 mg/kg Day 1): 0.148 h⁻¹ | λz ([1]; 10 mg/kg Day 7): 0.133 h⁻¹ | AUCτ on day 7 lower than AUC0-∞ on day 1 ([1]; 10 mg/kg/day): 19% | Cmax ([1]; 20 mg/kg Day 1): 35,400 (5,350)# ng/mL | λz ([1]; 20 mg/kg Day 1): 0.221 h⁻¹ | plasma levels during the recovery period (day 25) ([1]; all rats except one female at 10 mg/kg): undetectable | increase in AUC0-∞ from 5 mg/kg to 20 mg/kg ([1]; single ascending dose): 8 fold | AUC0-∞ ([2]; pooled NCA): 12,497 ng · h/mL | AUCτ ([2]; pooled NCA): 12,282 ng · h/mL | CL ([2]; pooled NCA): 6.67 mL/min/kg | MRT ([2]; pooled NCA): 2.62 h | λz ([2]; pooled NCA): 0.114 h⁻¹ | Cmax ([2]; pooled, estimate (SE)): 8,919 (1,088)^b ng/mL | A/G ([3]; female, 5 mg/kg/day): 2.1 (0.2) | ALP ([3]; female, 5 mg/kg/day): 92.0 (21.0) U/L | ALT ([3]; female, 5 mg/kg/day): 35.0 (7.0) U/L | AST ([3]; female, 5 mg/kg/day): 139.0 (35.0) U/L | Albumin ([3]; female, 5 mg/kg/day): 3.9 (0.3) g/dL | CK ([3]; female, 5 mg/kg/day): 792.0 (198.0) U/L | Calcium ([3]; female, 5 mg/kg/day): 9.8 (0.2) mg/dL | Chloride ([3]; female, 5 mg/kg/day): 105.0 (2.0) mmol/L | Cholesterol ([3]; female, 5 mg/kg/day): 55.0 (15.0) mg/dL | Creatinine ([3]; female, 5 mg/kg/day): 0.3 (0.0) mg/dL | GGT ([3]; female, 5 mg/kg/day): 0.0 (0.0) U/L | Globulin ([3]; female, 5 mg/kg/day): 1.8 (0.1) g/dL | Glucose ([3]; female, 5 mg/kg/day): 97.0 (16.0) mg/dL | Phos ([3]; female, 5 mg/kg/day): 7.3 (0.8) mg/dL | Potassium ([3]; female, 5 mg/kg/day): 4.9 (0.4) mmol/L | Sodium ([3]; female, 5 mg/kg/day): 143.0 (1.0) mmol/L | T-Bil ([3]; female, 5 mg/kg/day): 0.0 (0.0) mg/dL | TP ([3]; female, 5 mg/kg/day): 5.8 (0.5) g/dL | Triglycerides ([3]; female, 5 mg/kg/day): 25.0 (7.0) mg/dL | Urea N ([3]; female, 5 mg/kg/day): 20.0 (2.0) mg/dL | A/G ([3]; female, 10 mg/kg/day): 2.2 (0.2) | ALP ([3]; female, 10 mg/kg/day): 109.5 (30.5) U/L | ALT ([3]; female, 10 mg/kg/day): 32.5 (6.0) U/L | AST ([3]; female, 10 mg/kg/day): 122.0 (14.3) U/L | Albumin ([3]; female, 10 mg/kg/day): 3.9 (0.1) g/dL | CK ([3]; female, 10 mg/kg/day): 473.5 (211.3) U/L | Calcium ([3]; female, 10 mg/kg/day): 10.0 (0.3) mg/dL | Chloride ([3]; female, 10 mg/kg/day): 105.0 (2.0) mmol/L | Cholesterol ([3]; female, 10 mg/kg/day): 55.0 (26.5) mg/dL | Creatinine ([3]; female, 10 mg/kg/day): 0.3 (0.0) mg/dL | GGT ([3]; female, 10 mg/kg/day): 0.0 (0.0) U/L | Globulin ([3]; female, 10 mg/kg/day): 1.8 (0.2) g/dL | Glucose ([3]; female, 10 mg/kg/day): 99.0 (5.5) mg/dL | Phos ([3]; female, 10 mg/kg/day): 7.1 (0.8) mg/dL | Potassium ([3]; female, 10 mg/kg/day): 5.1 (0.5) mmol/L | Sodium ([3]; female, 10 mg/kg/day): 142.5 (1.0) mmol/L | T-Bil ([3]; female, 10 mg/kg/day): 0.0 (0.0) mg/dL | TP ([3]; female, 10 mg/kg/day): 5.7 (0.4) g/dL | Triglycerides ([3]; female, 10 mg/kg/day): 26.0 (11.5) mg/dL | Urea N ([3]; female, 10 mg/kg/day): 21.0 (1.8) mg/dL | A/G ([3]; female, 20 mg/kg, day 2): 3.0 (0.4)^c^,^d^,^e | ALP ([3]; female, 20 mg/kg, day 2): 142.0 (34.5)^d^,^e U/L | ALT ([3]; female, 20 mg/kg, day 2): 62.0 (28.5)^c^,^d^,^e U/L | AST ([3]; female, 20 mg/kg, day 2): 397.0 (345.5)^d^,^e U/L | Albumin ([3]; female, 20 mg/kg, day 2): 3.0 (0.6)^d^,^e g/dL | CK ([3]; female, 20 mg/kg, day 2): 1,506.0 (2,604.5) U/L | Calcium ([3]; female, 20 mg/kg, day 2): 10.3 (0.6)^c^,^d mg/dL | Chloride ([3]; female, 20 mg/kg, day 2): 104.0 (3.0) mmol/L | Cholesterol ([3]; female, 20 mg/kg, day 2): 52.0 (6.5) mg/dL | Creatinine ([3]; female, 20 mg/kg, day 2): 0.5 (0.2)^c^,^d^,^e mg/dL | GGT ([3]; female, 20 mg/kg, day 2): 4.0 (5.5)^c^,^d^,^e U/L | Globulin ([3]; female, 20 mg/kg, day 2): 1.0 (0.3)^c^,^d^,^e g/dL | Glucose ([3]; female, 20 mg/kg, day 2): 218.0 (70.0)^c^,^d^,^e mg/dL | Phos ([3]; female, 20 mg/kg, day 2): 9.3 (5.0) mg/dL | Potassium ([3]; female, 20 mg/kg, day 2): 4.9 (0.7) mmol/L | Sodium ([3]; female, 20 mg/kg, day 2): 141.0 (2.5)^c mmol/L | T-Bil ([3]; female, 20 mg/kg, day 2): 0.0 (0.0) mg/dL | TP ([3]; female, 20 mg/kg, day 2): 3.9 (0.8)^c^,^d^,^e g/dL | Triglycerides ([3]; female, 20 mg/kg, day 2): 106.0 (36.5)^c^,^d^,^e mg/dL | Urea N ([3]; female, 20 mg/kg, day 2): 20.0 (3.0) mg/dL | A/G ([3]; male, 5 mg/kg/day): 2.2 (0.3) | ALP ([3]; male, 5 mg/kg/day): 212.0 (40.3) U/L | ALT ([3]; male, 5 mg/kg/day): 40.0 (9.8) U/L | AST ([3]; male, 5 mg/kg/day): 133.0 (34.0) U/L | Albumin ([3]; male, 5 mg/kg/day): 3.8 (0.0) g/dL | CK ([3]; male, 5 mg/kg/day): 765.5 (395.5) U/L | Calcium ([3]; male, 5 mg/kg/day): 9.8 (0.4) mg/dL | Chloride ([3]; male, 5 mg/kg/day): 104.5 (1.8) mmol/L | Cholesterol ([3]; male, 5 mg/kg/day): 70.5 (10.3) mg/dL | Creatinine ([3]; male, 5 mg/kg/day): 0.2 (0.1) mg/dL | GGT ([3]; male, 5 mg/kg/day): 0.0 (0.0) U/L | Globulin ([3]; male, 5 mg/kg/day): 1.7 (0.2) g/dL | Glucose ([3]; male, 5 mg/kg/day): 72.5 (16.3) mg/dL | Phos ([3]; male, 5 mg/kg/day): 8.5 (0.5) mg/dL | Potassium ([3]; male, 5 mg/kg/day): 5.2 (0.2) mmol/L | Sodium ([3]; male, 5 mg/kg/day): 144.0 (1.8) mmol/L | T-Bil ([3]; male, 5 mg/kg/day): 0.0 (0.0) mg/dL | TP ([3]; male, 5 mg/kg/day): 5.5 (0.2) g/dL | Triglycerides ([3]; male, 5 mg/kg/day): 37.0 (21.5) mg/dL | Urea N ([3]; male, 5 mg/kg/day): 16.5 (4.0) mg/dL | A/G ([3]; male, 10 mg/kg/day): 2.4 (0.2) | ALP ([3]; male, 10 mg/kg/day): 212.5 (51.5) U/L | ALT ([3]; male, 10 mg/kg/day): 32.5 (4.5) U/L | AST ([3]; male, 10 mg/kg/day): 113.5 (16.8) U/L | Albumin ([3]; male, 10 mg/kg/day): 3.7 (0.2) g/dL | CK ([3]; male, 10 mg/kg/day): 612.5 (254.8) U/L | Calcium ([3]; male, 10 mg/kg/day): 9.7 (0.2) mg/dL | Chloride ([3]; male, 10 mg/kg/day): 105.0 (1.0) mmol/L | Cholesterol ([3]; male, 10 mg/kg/day): 66.0 (14.3) mg/dL | Creatinine ([3]; male, 10 mg/kg/day): 0.3 (0.1) mg/dL | GGT ([3]; male, 10 mg/kg/day): 0.0 (0.0) U/L | Globulin ([3]; male, 10 mg/kg/day): 1.6 (0.2) g/dL | Glucose ([3]; male, 10 mg/kg/day): 83.0 (6.8) mg/dL | Phos ([3]; male, 10 mg/kg/day): 8.6 (1.0) mg/dL | Potassium ([3]; male, 10 mg/kg/day): 5.1 (0.3) mmol/L | Sodium ([3]; male, 10 mg/kg/day): 144.0 (0.0) mmol/L | T-Bil ([3]; male, 10 mg/kg/day): 0.0 (0.0) mg/dL | TP ([3]; male, 10 mg/kg/day): 5.4 (0.3) g/dL | Triglycerides ([3]; male, 10 mg/kg/day): 29.0 (5.3) mg/dL | Urea N ([3]; male, 10 mg/kg/day): 19.0 (3.5) mg/dL | A/G ([3]; male, 20 mg/kg, day 2): 2.7 (0.1)^c^,^d^,^e | ALP ([3]; male, 20 mg/kg, day 2): 232.0 (45.0) U/L | ALT ([3]; male, 20 mg/kg, day 2): 74.0 (38.0)^d^,^e U/L | AST ([3]; male, 20 mg/kg, day 2): 245.0 (100.0)^d^,^e U/L | Albumin ([3]; male, 20 mg/kg, day 2): 2.7 (0.0)^c^,^d^,^e g/dL | CK ([3]; male, 20 mg/kg, day 2): 707.0 (615.0) U/L | Calcium ([3]; male, 20 mg/kg, day 2): 9.4 (0.5)^d mg/dL | Chloride ([3]; male, 20 mg/kg, day 2): 101.0 (1.0)^c^,^d^,^e mmol/L | Cholesterol ([3]; male, 20 mg/kg, day 2): 67.0 (7.0) mg/dL | Creatinine ([3]; male, 20 mg/kg, day 2): 0.4 (0.1)^c^,^d^,^e mg/dL | GGT ([3]; male, 20 mg/kg, day 2): 0.0 (0.0) U/L | Globulin ([3]; male, 20 mg/kg, day 2): 1.0 (0.0)^c^,^d^,^e g/dL | Glucose ([3]; male, 20 mg/kg, day 2): 175.0 (35.0)^c^,^d^,^e mg/dL | Phos ([3]; male, 20 mg/kg, day 2): 9.3 (3.8) mg/dL | Potassium ([3]; male, 20 mg/kg, day 2): 5.1 (0.6) mmol/L | Sodium ([3]; male, 20 mg/kg, day 2): 140.0 (2.0)^c^,^d^,^e mmol/L | T-Bil ([3]; male, 20 mg/kg, day 2): 0.1 (0.2) mg/dL | TP ([3]; male, 20 mg/kg, day 2): 3.7 (0.1)^c^,^d^,^e g/dL | Triglycerides ([3]; male, 20 mg/kg, day 2): 193.0 (111.0)^c^,^d^,^e mg/dL | Urea N ([3]; male, 20 mg/kg, day 2): 28.0 (6.0)^c^,^d^,^e mg/dL

Reference: publication PMC8923172 (Antimicrobial Agents and Chemotherapy, 2022)
